The results in this text go back to ChEMBL document CHEMBL2417467, “Antiproliferative cardiac glycosides from the latex of Antiaris toxicaria” (J Nat Prod, 2013).

Calls of active or inactive are those of the source. The rule behind the calls is not given here.

A short description of assay [1]: Cytotoxicity against human NIH-H460 cells assessed as cell viability at 50 nM after 48 hrs by MTT assay relative to control. In kind it is functional. The following applies: NIH-H460, 48 h. In short, it runs like this: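 NIH-H460 cells (RPMI 1640, 10% FBS, 1% L-glutamine, penicillin/streptomycin) were seeded at 1 × 10^4 cells/well and exposed to 50 nM for 48 h. MTT was then added at 0.5 mg/mL final in medium for 2 h in the dark at 37 °C. Formazan was dissolved in DMSO for 15 min at RT and read at 570 nm. Output was inhibitory rate (%).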

The subject of assay [2] is NIH-H460. The assay is described as follows: Induction of apoptosis in human NIH-H460 cells assessed as caspase-3 activation at 20 nM after 24 hrs by Western blotting analysis. In kind it is functional, cell-based.
Assay [3] in a line: Induction of apoptosis in human NIH-H460 cells at 20 nM after 36 hrs by microscopic analysis relative to control. The assay is classed as functional. In short, it runs like this:
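NIH-H460 cells were exposed to vehicle or 20 nM in serum-free medium for up to 36 h. Detached and attached cells were pooled and stained with 50 μg/mL DAPI plus 100 μg/mL RNase A at 37 °C for 20 min. Apoptotic cells were scored by cytoplasmic shrinkage, membrane blebbing and nuclear condensation/fragmentation, and reported as % apoptotic cells.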

In assay [4] the test system is NIH-H460. The experiment in a line: Induction of apoptosis in human NIH-H460 cells assessed as localization of Nur77 in nucleus at 20 nM after 3 hrs by immunofluorescence microscopic analysis. The assay is classed as functional, cell-based. In short, it runs like this: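 NIH-H460 cells on slides were treated with 20 nM for 3 h, then given MitoTracker Red (25 nM) for 15 min. Cells were permeabilised with 0.01% digitonin in PBS for 30 min and blocked with 1% BSA for 30 min. Anti-Nur77 (1:200) was applied for 3 h at RT, then FITC/Cy3 anti-rabbit IgG for 1 h. DAPI marked nuclei, and images were taken by confocal microscopy.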

The test system of assay [5] is NIH-H460. The assay is described as follows: Induction of Nur77 protein expression in human NIH-H460 cells at […] by Western blotting analysis. In kind it is functional, cell-based. In short, it runs like this: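 NIH-H460 cells were treated with vehicle or compound, either at 2.5–40 nM for 3 h or at 20 nM over a time course. Equal amounts of lysate were run on 8% SDS-PAGE and blotted to PVDF. Membranes were blocked in 5% milk/TBST and probed overnight at 4 °C with anti-Nur77 (1:1000). Bands were detected by ECL, with β-actin reprobe as loading control.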

Regarding `C[C@H]1O[C@@H](O[C@H]2CC[C@@]3(CO)[C@H](CC[C@@H]4[C@@H]3C[C@@H](O)[C@]3(C)[C@@H](C5=CC(=O)OC5)CC[C@]43O)C2)[C@H](O)[C@H](O)[C@H]1O`, in assay [1], the inhibition at 0.05 µM is 63.8%. As for `C[C@]12CC[C@H]3[C@@H](CC[C@]4(O)C[C@@H](O)CC[C@]34C(=O)O[C@@H]3O[C@H](CO)[C@@H](O)[C@H](O)[C@H]3O)[C@@]1(O)CC[C@@H]2C1=CC(=O)OC1`, the outcome with NIH-H460 [2] was inactive. This compound also displayed an Activity in assay [3] of 6.8%. For the same compound, the result in the assay on NIH-H460 [4] and with NIH-H460 [5] was Active. In addition, the inhibition at 0.05 µM in assay [1] was 11.1%. In the case of `C[C@H]1O[C@@H](O[C@@H]2CC[C@]3(C=O)[C@H]4C[C@@H](O)[C@]5(C)[C@@H](C6=CC(=O)OC6)CC[C@]5(O)[C@@H]4CC[C@]3(O)C2)[C@H](O)[C@H](O)[C@@H]1O`, the inhibition at 0.05 µM in assay [1] turned out to be 6.9%. For `C[C@@H]1O[C@@H](O[C@H]2CC[C@@]3(C=O)[C@H](CC[C@@H]4[C@@H]3C[C@@H](O)[C@]3(C)[C@@H](C5=CC(=O)OC5)CC[C@]43O)C2)[C@H](O)[C@H](O)[C@H]1O`, in assay [1], the inhibition at 0.05 µM was 81.9%. For the compound `C[C@@H]1O[C@@H](O[C@H]2CC[C@@]3(CO)[C@H](CC[C@@H]4[C@@H]3CC[C@]3(C)[C@@H](C5=CC(=O)OC5)CC[C@]43O)C2)[C@H](O)[C@H](O)[C@H]1O`, the inhibition at 0.05 µM in assay [1] turned out to be 82.4%. As to `C[C@@H]1O[C@@H](O[C@@H]2CC[C@]3(C=O)[C@H]4C[C@@H](O)[C@]5(C)[C@@H](C6=CC(=O)OC6)CC[C@]5(O)[C@@H]4CC[C@]3(O)C2)[C@H](O)[C@H](O)[C@H]1O`, the inhibition at 0.05 µM in assay [1] was found to be 6.3%. For `C[C@H]1O[C@@H](O[C@@H]2CC[C@]3(C=O)[C@H]4C[C@@H](O)[C@]5(C)[C@@H](C6=CC(=O)OC6)CC[C@]5(O)[C@@H]4CC[C@]3(O)C2)[C@H](O)[C@H](O)[C@H]1O`, the inhibition at 0.05 µM in assay [1] was found to be 3.2%.

In the case of `C[C@H]1O[C@H](O[C@H]2CC[C@]3(C=O)[C@H]4C[C@@H](O)[C@]5(C)[C@@H](C6=CC(=O)OC6)CC[C@]5(O)[C@@H]4CC[C@]3(O)C2)[C@H](O)[C@H](O)[C@@H]1O` [ANTIALLOSIDE], the inhibition at 0.05 µM in assay [1] came out at 70.7%. Take `C[C@H]1O[C@@H](O[C@H]2CC[C@]3(CO)[C@H]4CC[C@]5(C)[C@@H](C6=CC(=O)OC6)CC[C@]5(O)[C@@H]4CC[C@]3(O)C2)[C@H](O)[C@H](O)[C@H]1O` [DEGLUCOCHEIROTOXOL]: the inhibition at 0.05 µM in assay [1] came out at 67.9%. The same measure, in the same setting: the figure for `C[C@H]1O[C@@H](O[C@H]2CC[C@]3(C)[C@H]4C[C@@H](O)[C@]5(C)[C@@H](C6=CC(=O)OC6)CC[C@]5(O)[C@@H]4CC[C@]3(O)C2)[C@H](O)[C@H](O)[C@H]1O` is 33.9%. As to `C[C@@H]1O[C@H](O[C@H]2CC[C@]3(CO)[C@H]4CC[C@]5(C)[C@@H](C6=CC(=O)OC6)CC[C@]5(O)[C@@H]4CC[C@]3(O)C2)[C@H](O)[C@H](O)[C@H]1O` [CONVALLATOXOL], in assay [1], the inhibition at 0.05 µM is 80.7%. As for `C[C@H]1O[C@@H](O[C@H]2CC[C@]3(C)[C@H]4C[C@@H](O)[C@]5(C)[C@@H](C6=CC(=O)OC6)CC[C@]5(O)[C@@H]4CC[C@]3(O)C2)[C@H](O)[C@H](O)[C@@H]1O` [ANTIOGOSIDE], the inhibition at 0.05 µM in assay [1] stood at 34.3%. In the case of `C[C@@H]1O[C@@H](O[C@H]2CC[C@]3(C=O)[C@H]4C[C@H](O)[C@]5(C)[C@@H](C6=CC(=O)OC6)CC[C@]5(O)[C@@H]4CC[C@]3(O)C2)[C@H](O)[C@H](O)[C@H]1O`, the inhibition at 0.05 µM in assay [1] is 82.8%. The same measure, in the same setting: the figure for `C[C@H]1O[C@@H](O[C@H]2CC[C@]3(C=O)[C@H]4CC[C@]5(C)[C@@H](C6=CC(=O)OC6)CC[C@]5(O)[C@@H]4CC[C@]3(O)C2)[C@H](O)[C@H](O)[C@H]1O` [DESGLUCOCHEIROTOXIN] is 76.9%; for `C[C@@H]1O[C@H](O[C@H]2CC[C@]3(C=O)[C@H]4C[C@@H](O)[C@]5(C)[C@@H](C6=CC(=O)OC6)CC[C@]5(O)[C@@H]4CC[C@]3(O)C2)[C@H](O)[C@H](O)[C@H]1O` it is 81.4%. For `C[C@H]1O[C@H](O[C@H]2CC[C@]3(C=O)[C@H]4C[C@@H](O)[C@]5(C)[C@@H](C6=CC(=O)OC6)CC[C@]5(O)[C@@H]4CC[C@]3(O)C2)[C@H](O)[C@H](O)[C@H]1O`, the inhibition at 0.05 µM in assay [1] came out at 45%. Still for that read-out and setting: the same measure for `C[C@@H]1O[C@@H](O[C@H]2CC[C@]3(C=O)[C@H]4C[C@@H](O)[C@]5(C)[C@H](C6=CC(=O)OC6)CC[C@]5(O)[C@@H]4CC[C@]3(O)C2)[C@H](O)[C@H](O)[C@H]1O`: 6.2%. Regarding `C[C@H]1O[C@@H](O[C@H]2CC[C@]3(C(=O)O)[C@H]4C[C@@H](O)[C@]5(C)[C@@H](C6=CC(=O)OC6)CC[C@]5(O)[C@@H]4CC[C@]3(O)C2)[C@H](O)[C@H](O)[C@@H]1O`, the result in the assay on NIH-H460 [2] was inactive. This compound gave an Activity in assay [3] of 3.4%. For the same compound, the outcome in the assay on NIH-H460 [4] and with NIH-H460 [5] was Active. The inhibition at 0.05 µM in assay [1] is 7.8%.

On to `C[C@@H]1O[C@@H](O[C@H]2CC[C@]3(C)[C@H]4C[C@@H](O)[C@]5(C)[C@@H](C6=CC(=O)OC6)CC[C@]5(O)[C@@H]4CC[C@]3(O)C2)[C@H](O)[C@H](O)[C@H]1O` [ANTIOSIDE], for which the inhibition at 0.05 µM in assay [1] amounted to 75.7%.

For `C[C@H]1O[C@@H](O[C@H]2CC[C@@]3(C=O)[C@H](CC[C@@H]4[C@@H]3C[C@@H](O)[C@]3(C)[C@@H](C5=CC(=O)OC5)CC[C@]43O)C2)[C@H](O)[C@H](O)[C@H]1O`, the inhibition at 0.05 µM in assay [1] was 82.3%. `C[C@H]1O[C@@H](O[C@H]2CC[C@]3(CO)[C@H]4C[C@@H](O)[C@]5(C)[C@@H](C6=CC(=O)OC6)CC[C@]5(O)[C@@H]4CC[C@]3(O)C2)[C@H](O)[C@H](O)[C@H]1O`: the inhibition at 0.05 µM in assay [1] was determined as 64.2%. With `C[C@@H]1O[C@H](O[C@@H]2CC[C@]3(C=O)[C@H]4CC[C@]5(C)[C@@H](C6=CC(=O)OC6)CC[C@]5(O)[C@@H]4CC[C@]3(O)C2)[C@H](O)[C@H](O)[C@H]1O` [ANTIAROSIDE C], the inhibition at 0.05 µM in assay [1] came out at 18.9%. For `CO[C@H]1[C@@H](O[C@H]2CC[C@]3(C=O)[C@H]4CC[C@]5(C)[C@@H](C6=CC(=O)OC6)CC[C@]5(O)[C@@H]4CC[C@]3(O)C2)O[C@H](C)[C@@H](O)[C@H]1O` [STROPHATHOJAVOSIDE], the inhibition at 0.05 µM in assay [1] amounted to 65%. Take `C[C@@H]1O[C@@H](O[C@H]2CC[C@]3(CO)[C@H]4C[C@@H](O)[C@]5(C)[C@@H](C6=CC(=O)OC6)CC[C@]5(O)[C@@H]4CC[C@]3(O)C2)[C@H](O)[C@H](O)[C@H]1O`: the inhibition at 0.05 µM in assay [1] is 60.2%.

As to `C[C@H]1O[C@@H](O[C@@H]2CC[C@]3(C=O)[C@H]4CC[C@]5(C)[C@@H](C6=CC(=O)OC6)CC[C@]5(O)[C@@H]4CC[C@]3(O)C2)[C@H](O)[C@H](O)[C@H]1O`, in assay [1], the inhibition at 0.05 µM is 6.8%.

On to `C[C@]12CC[C@H]3[C@@H](CC[C@]4(O)C[C@@H](O)CC[C@]34CO[C@@H]3O[C@H](CO)[C@@H](O)[C@H](O)[C@H]3O)[C@@]1(O)CC[C@@H]2C1=CC(=O)OC1`, for which, in assay [1], the inhibition at 0.05 µM is 29.4%.

For `CO[C@H]1[C@@H](O[C@H]2CC[C@]3(C=O)[C@H]4C[C@@H](O)[C@]5(C)[C@@H](C6=CC(=O)OC6)CC[C@]5(O)[C@@H]4CC[C@]3(O)C2)O[C@H](C)[C@@H](O)[C@@H]1O` [TOXICARIOSIDE B], in assay [1], the inhibition at 0.05 µM came out at 71.4%.

Consider `C[C@@H]1O[C@@H](O[C@H]2CC[C@]3(C=O)[C@H]4CC[C@]5(C)[C@@H](C6=CC(=O)OC6)CC[C@]5(O)[C@@H]4CC[C@]3(O)C2)[C@H](O)[C@H](O)[C@H]1O` [CONVALLATOXIN], for which the inhibition at 0.05 µM in assay [1] was 82.1%. With `C[C@H]1O[C@@H](O[C@H]2CC[C@]3(C=O)[C@H]4C[C@@H](O)[C@]5(C)[C@H](C6=CC(=O)OC6)CC[C@]5(O)[C@@H]4CC[C@]3(O)C2)[C@H](O)[C@H](O)[C@H]1O`, the inhibition at 0.05 µM in assay [1] stood at 9.3%.

With `C[C@@H]1C[C@@H](O)[C@@H](O)[C@H](O[C@H]2CC[C@]3(C=O)[C@H]4C[C@@H](O)[C@]5(C)[C@@H](C6=CC(=O)OC6)CC[C@]5(O)[C@@H]4CC[C@]3(O)C2)O1`, in assay [1], the inhibition at 0.05 µM came to 81.6%.
